Drawing on ChEMBL document CHEMBL4480459, “Acylated Lignans Isolated from Brachanthemum gobicum and Their Trypanocidal Activity” (J Nat Prod, 2019), this text covers IC50 for 17 compounds.

Structures are written as SMILES. Some results are limits rather than exact numbers.

The test system of this test is Trypanosoma congolense. The test is described as follows: Trypanocidal activity against bloodstream form of Trypanosoma congolense IL3000 after 72 hrs by CellTiter-Glo reagent-based luminescence assay. In kind it is functional, organism-based. To be noted: IL3000, 72 h. In outline:
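BSF parasites maintained daily in HMI-9 medium. Compounds serially diluted 5-fold in HMI-9 from 25 μg/mL to 1.6 ng/mL and incubated with trypanosomes for 72 h. Viability read by luminescence after CellTiter-Glo addition; IC50 calculated from the dilution series. Pentamidine as positive control.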
`COc1cc([C@@H]2Oc3c(OC)cc(/C=C/C=O)cc3[C@H]2COC(=O)CC(C)C)ccc1O` had an IC50 of 2.4 µM.
In turn, `COc1cc(C(=O)[C@@H](COC(=O)CC(C)C)Oc2ccc(/C=C/COC(=O)CC(C)C)cc2OC)ccc1O` registered an IC50 of 9.6 µM.
`COc1cc(/C=C/C(=O)O)ccc1O` [FERULATE] gave an IC50 of more than 25 µM.
In the case of `COc1cc([C@@H]2Oc3c(OC)cc(/C=C/C=O)cc3[C@H]2COC(C)=O)ccc1O`, it took 7.6 µM to reach half-maximal inhibition (IC50).
With `COc1cc([C@@H](O)[C@@H](COC(=O)CC(C)C)Oc2ccc(/C=C/COC(=O)CC(C)C)cc2OC)ccc1O`, the IC50 was 17.4 µM.
Regarding `COc1cc(C=O)ccc1O` [VANILLIN], the IC50 is more than 25 µM.
Take `COc1cc([C@@H]2Oc3c(OC)cc(C=O)cc3[C@H]2COC(=O)CC(C)C)ccc1O`: the midpoint of inhibition, the IC50, lay at 19.9 µM.
Then `C=C(C=O)[C@H](COC(=O)CC(C)C)C(c1ccc(O)c(OC)c1)c1ccc(O)c(OC)c1`, with 2.8 µM; and `COc1cc([C@@H](OC)[C@H](O)COC(=O)CC(C)C)ccc1O`, with more than 25 µM.
As for `COc1cc(/C=C/COC(=O)CC(C)C)ccc1O`, the IC50 was more than 25 µM.
On to `COc1cc(C(=O)[C@@H](COC(=O)CC(C)C)c2cc(C=O)cc(OC)c2O)ccc1O`, for which the IC50 was more than 25 µM.
The compound `COc1cc([C@@H]2Oc3c(OC)cc(C(=O)O)cc3[C@H]2COC(=O)CC(C)C)ccc1O` registered an IC50 of more than 25 µM.
On to `COc1cc([C@@H](O)[C@H](O)COC(=O)CC(C)C)ccc1O`, for which the IC50 was more than 25 µM.
`COc1cc(C(=O)[C@H](O)COC(=O)CC(C)C)ccc1O` came in with an IC50 of more than 25 µM.
`COc1cc([C@@H]2Oc3c(OC)cc(/C=C/COC(=O)CC(C)C)cc3[C@H]2COC(=O)CC(C)C)ccc1O` had an IC50 of 13.4 µM.
`COc1cc(/C=C/C=O)ccc1O` [CONIFERYL ALDEHYDE] displayed an IC50 of more than 25 µM.
`COc1cc([C@@H]2Oc3c(OC)cc(/C=C/COC(C)=O)cc3[C@H]2COC(C)=O)ccc1O` registered a half-maximal inhibitory concentration (IC50) of 16.2 µM.
